Results: ChEMBL document CHEMBL4706654, “Novel cyanothiouracil and cyanothiocytosine derivatives as concentration-dependent selective inhibitors of U87MG glioblastomas: Adenosine receptor binding and potent PDE4 inhibition” (Eur J Med Chem, 2021)

Experiments:
U-87 MG [1] = assay: Antiproliferative activity against human U-87 MG cells assessed as cell viability at 50 uM measured after 24 to 48 hrs by MTT assay relative to control; format: functional, U-87MG ATCC; settings: time 24-48 hrs, read-out: Activity
How it was run: (§1)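 Cells seeded per well 24 h before treatment: HEK293 at 5.10^4, MCF7 at 4.10^4, U87MG at 10^5. Compounds were dissolved in DMSO (less than 1%) and diluted in DMEM, then incubated 24 and 48 h. Cells were washed with D-PBS and given MTT (from a 5 mg/mL stock) for 4 h, dissolved in DMSO, read at 540 nm. % viability = sample/control absorbance ×100. At least three independent experiments.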

U-87 MG [2] = assay: Antiproliferative activity against human U-87 MG cells assessed as reduction in cell viability measured after 24 to 48 hrs by MTT assay; format: functional, cell-based, U-87MG ATCC; how it was run: as §1
U-87 MG [3] = assay: Antiproliferative activity against human U-87 MG cells assessed as cell viability at 100 uM measured after 24 to 48 hrs by MTT assay relative to control; format: functional, U-87MG ATCC; settings: time 24-48 hrs, read-out: Activity; how it was run: as §1
HEK293 = assay: Cytotoxicity against HEK293 cells assessed as reduction in cell viability measured after 24 to 48 hrs by MTT assay; format: cell-based; settings: Homo sapiens; how it was run: as §1
U-87 MG [4] = assay: Antiproliferative activity against human U-87 MG cells assessed as cell viability at 5 uM measured after 24 to 48 hrs by MTT assay relative to control; format: functional, U-87MG ATCC; settings: time 24-48 hrs, read-out: Activity; how it was run: as §1
U-87 MG [5] = assay: Antiproliferative activity against human U-87 MG cells assessed as cell viability at 10 uM measured after 24 to 48 hrs by MTT assay relative to control; format: functional, U-87MG ATCC; settings: time 24-48 hrs, read-out: Activity; how it was run: as §1
[6] = Cytotoxicity against HEK293 cells assessed as cell viability at 100 uM measured after 24 to 48 hrs by MTT assay relative to control; format: cell-based; settings: human, HEK293 cells, time 24-48 hrs, read-out: Activity; how it was run: as §1
[7] = molecular target: 3',5'-cyclic-AMP phosphodiesterase 4B (Homo sapiens, UniProt Q07343); assay: Inhibition of recombinant human PDE4B using […] as substrate measured after 90 mins by colorimetric assay
How it was run: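 Recombinant human PDE4 was incubated with 0.5 μM 5′-cGMP plus 5′-nucleotidase for 90 min at 30°C. The reaction was stopped with termination buffer for 20 min at room temperature, and released phosphate was read at OD 620 nm. IC50 was determined from 6 inhibitor concentrations. Compound stocks were in DMSO (less than 1%), with at least triplicate runs, mean ± SD.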

Sequence of 3',5'-cyclic-AMP phosphodiesterase 4B (Q07343 whole entry): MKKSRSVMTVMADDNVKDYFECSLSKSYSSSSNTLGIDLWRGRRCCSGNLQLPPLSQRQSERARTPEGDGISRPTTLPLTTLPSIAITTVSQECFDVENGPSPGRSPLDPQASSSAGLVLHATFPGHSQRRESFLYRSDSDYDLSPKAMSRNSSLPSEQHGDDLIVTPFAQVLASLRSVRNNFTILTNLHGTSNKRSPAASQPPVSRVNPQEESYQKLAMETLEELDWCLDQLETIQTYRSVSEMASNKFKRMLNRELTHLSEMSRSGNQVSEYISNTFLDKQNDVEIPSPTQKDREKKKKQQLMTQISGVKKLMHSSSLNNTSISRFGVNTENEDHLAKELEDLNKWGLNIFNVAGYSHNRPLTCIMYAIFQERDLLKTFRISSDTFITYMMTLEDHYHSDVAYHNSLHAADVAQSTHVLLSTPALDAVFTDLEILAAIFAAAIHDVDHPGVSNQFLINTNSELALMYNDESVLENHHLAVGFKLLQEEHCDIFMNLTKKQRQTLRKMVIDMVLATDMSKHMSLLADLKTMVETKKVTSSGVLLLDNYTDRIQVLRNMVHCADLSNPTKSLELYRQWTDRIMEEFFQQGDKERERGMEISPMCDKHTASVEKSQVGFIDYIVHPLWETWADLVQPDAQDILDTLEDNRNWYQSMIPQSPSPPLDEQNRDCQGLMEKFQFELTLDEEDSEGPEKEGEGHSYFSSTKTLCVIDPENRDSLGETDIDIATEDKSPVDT

| SMILES | viability at 50 µM (U-87 MG [1]) | IC50 (U-87 MG [2]) | viability at 100 µM (U-87 MG [3]) | IC50 (HEK293) | viability at 5 µM (U-87 MG [4]) | viability at 10 µM (U-87 MG [5]) | viability at 100 µM [6] | IC50 [7] |
| --- | --- | --- | --- | --- | --- | --- | --- | --- |
| COc1cccc(-c2nc(SCC(=O)c3sc(-c4ccc(Cl)cc4)nc3C)[nH]c(=O)c2C#N)c1 | 47.6% | 41 µM | 8.54% | 77.9 µM | 96.6% | 89.7% | – | – |
| Cc1nc(-c2ccc(Cl)cc2)sc1C(=O)CSc1nc(-c2cccc(Cl)c2)c(C#N)c(=O)[nH]1 | 52.6% | 40.1 µM | 12.5% | 30.1 µM | 80.2% | 95.2% | – | – |
| COc1ccc(-c2nc(C)c(C(=O)CSc3nc(-c4ccc5c(c4)OCO5)c(C#N)c(=O)[nH]3)s2)cc1 | 83.2% | 65.3 µM | 22.9% | – | 100% | 88.3% | > 50% | – |
| Cc1nc(-c2ccccc2)sc1C(=O)CSc1nc(-c2ccc(Cl)cc2)c(C#N)c(=O)[nH]1 | 63.4% | 43.4 µM | 22.5% | – | 90.9% | 85.2% | > 50% | – |
| COc1cccc(-c2nc(SCC(=O)c3sc(-c4ccccc4)nc3C)[nH]c(=O)c2C#N)c1 | 80.3% | 59.7 µM | 21.8% | 90.2 µM | 99% | 90.2% | – | – |
| Cc1nc(-c2ccccc2)sc1C(=O)CSc1nc(-c2ccc3c(c2)OCO3)c(C#N)c(=O)[nH]1 | 42.6% | 33.7 µM | 18.7% | – | 93.4% | 84.2% | > 50% | – |
| CC(C)Cn1c(=O)n(C)c(=O)c2[nH]cnc21 [ISOBUTYLMETHYLXANTHINE] | – | – | – | – | – | – | – | 14.3 µM |
| Cc1nc(-c2ccc(Cl)cc2)sc1C(=O)CSc1nc(-c2ccccc2)c(C#N)c(=O)[nH]1 | 41.6% | 27.6 µM | 11.4% | – | 88.9% | 83.1% | > 50% | – |
| Cc1nc(-c2ccccc2)sc1C(=O)CSc1nc(-c2cccc(Cl)c2)c(C#N)c(=O)[nH]1 | 50.6% | 28.2 µM | 10% | – | 86.9% | 83.7% | > 50% | – |
| Cc1nc(-c2ccccc2)sc1C(=O)CSc1nc(-c2ccccc2)c(C#N)c(=O)[nH]1 | 77.5% | 56.6 µM | 9.23% | 93.5 µM | 92.1% | 87.5% | – | – |
| COc1ccc(-c2nc(SCC(=O)c3sc(-c4ccc(Cl)cc4)nc3C)[nH]c(=O)c2C#N)cc1OC | 59.8% | 38.6 µM | 18.7% | – | 93.4% | 83.3% | > 50% | – |
| Cc1nc(-c2ccc(Cl)cc2)sc1C(=O)CSc1nc(-c2ccc(Cl)cc2)c(C#N)c(=O)[nH]1 | 60% | 53 µM | 12.8% | 75.1 µM | 99% | 98.4% | – | – |
| COc1ccc(-c2nc(C)c(C(=O)CSc3nc(-c4ccc(Cl)c(Cl)c4)c(C#N)c(=O)[nH]3)s2)cc1 | 78.4% | 68.5 µM | 31.1% | 45.6 µM | 101% | 88.6% | – | – |
| Cc1nc(-c2ccc(Cl)cc2)sc1C(=O)CSc1nc(-c2ccc3c(c2)OCO3)c(C#N)c(=O)[nH]1 | 68.3% | 55.5 µM | 9.91% | 81.4 µM | 101% | 95% | – | – |
| COc1ccc(-c2nc(C)c(C(=O)CSc3nc(-c4cccc(OC)c4)c(C#N)c(=O)[nH]3)s2)cc1 | 43.2% | 15.3 µM | 12.4% | 95.4 µM | 71.3% | 66.7% | – | – |
| COc1ccc(-c2nc(C)c(C(=O)CSc3nc(-c4ccc(Cl)cc4)c(C#N)c(=O)[nH]3)s2)cc1 | 48% | 45.9 µM | 2.85% | 63 µM | 102% | 92.7% | – | – |
| Cc1nc(-c2ccc(Cl)cc2)sc1C(=O)CSc1nc(-c2ccc(Cl)c(Cl)c2)c(C#N)c(=O)[nH]1 | 93.9% | 83.9 µM | 36.5% | 46.9 µM | 101% | 97.1% | – | – |
| COc1ccc(-c2nc(C)c(C(=O)CSc3nc(-c4ccccc4)c(C#N)c(=O)[nH]3)s2)cc1 | 72.5% | 57.2 µM | 10.9% | – | 99% | 90.9% | > 50% | – |
| COc1ccc(-c2nc(C)c(C(=O)CSc3nc(-c4cccc(Cl)c4)c(C#N)c(=O)[nH]3)s2)cc1 | 83.4% | 78.9 µM | 40.6% | – | 95.7% | 90.6% | > 50% | – |
| Cc1nc(-c2ccccc2)sc1C(=O)CSc1nc(-c2ccc(Cl)c(Cl)c2)c(C#N)c(=O)[nH]1 | 75.3% | 65 µM | 24.4% | 85.1 µM | 98.6% | 92.5% | – | – |
| COc1ccc(-c2nc(SCC(=O)c3sc(-c4ccccc4)nc3C)[nH]c(=O)c2C#N)cc1 | 52.1% | 48.4 µM | 1.08% | 76.2 µM | 97.3% | 90.4% | – | – |
| COc1ccc(-c2nc(SCC(=O)c3sc(-c4ccc(Cl)cc4)nc3C)[nH]c(=O)c2C#N)cc1 | 46.3% | 35.5 µM | 16.6% | – | 92.1% | 88.3% | > 50% | – |
| COc1ccc(-c2nc(C)c(C(=O)CSc3nc(-c4ccc(OC)cc4)c(C#N)c(=O)[nH]3)s2)cc1 | 32.6% | 25.3 µM | 11.5% | – | 97% | 80.3% | > 50% | – |
